From PubChem BioAssay
HNF4A DNA FP: change in binding of human HNF4 alpha to DNA | HNF4a-FITC DNA binding, fluorescence polarization, 1 h | activity change, % at 10 µM | actives 0.3% (n = 360,000) | AID 1224865; in the data active = activity change above about 30%, passing the limit was not always enough
TPT1 inhibitor: blocks Candida albicans tRNA 2'-phosphotransferase; actives 0.81% (n = 300,000); inhibition, % at 5 µM; AID 1962; recombinant caTPT1, FP RNA substrate dephosphorylation;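 active = inhibition above the mean of all tested compounds plus 3 SD, set per screening campaign, cut at about 24% in these data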;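 also: plate controls were DMSO alone for no effect and ferristatin control at 100 nM for full effect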
NR1D1 modulator: modulators of human Rev-erb alpha DNA binding; AID 1259318; actives 0.79% (n = 370,000); activity, % at 10 µM; Rev-erbα–FITC-DNA binding, fluorescence polarization, 90 min;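 active = activity above about 14%, limit read from the data; passing the limit was not always enough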;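 also: 0% = DMSO wells with 35 nM protein and 100% = DMSO wells with 750 nM protein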
CSN inh: inhibitors of human CSN-mediated cullin deneddylation. Purified CSN, SCF-Nedd8-OG deneddylation, fluorescence polarization. inhibition, % at 12.5 µM. actives 0.38% (n = 360,000);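 active = pattern-corrected inhibition above about 35%, with an unprinted fluorescence ratio check between 0.5 and 1.5, limit read from the data, passing the limit was not always enough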;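 also: 0% = enzyme with substrate and 100% = substrate without enzyme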
Target sequence (Q92905 whole entry, looked up, one chain of several): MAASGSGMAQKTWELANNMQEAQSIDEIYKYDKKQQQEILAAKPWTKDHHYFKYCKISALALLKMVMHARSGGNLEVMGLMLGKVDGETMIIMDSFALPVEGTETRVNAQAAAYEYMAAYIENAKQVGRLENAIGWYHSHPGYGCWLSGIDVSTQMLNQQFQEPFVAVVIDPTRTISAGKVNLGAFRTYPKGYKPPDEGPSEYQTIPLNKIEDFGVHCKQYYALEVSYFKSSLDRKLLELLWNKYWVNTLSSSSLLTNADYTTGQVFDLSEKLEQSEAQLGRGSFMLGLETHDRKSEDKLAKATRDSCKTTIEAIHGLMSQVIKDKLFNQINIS
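Schedule: reaction 90 min, room temperature / Assay system: HEK293T-derived human Csn5 enzyme / Input: Csn5 at 0.24 nM final / Measure: inhibition of Csn5 cleavage, % / Control set: substrate-only high control, full reaction low control / Technique: fluorescence polarization of the substrate / Buffer or medium: Tris/NaCl/DTT buffer, pH 7.5 / Reagent: SCFSkp2-Nedd8OG substrate at 10 nM final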
Rev-erbA confirm: Rev-erb alpha (human) modulation, hit confirmation | shares compounds with NR1D1 modulator | Rev-erb alpha FITC-DNA binding, fluorescence polarization, 90 min | activation, % at 25 µM | actives 61% (n = 3,000) | AID 1259319;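 active = activation at or above a set limit, or at least 3 SD above the negative control mean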;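 also: 0% = 35 nM protein with DMSO and 100% = 750 nM protein high control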
RORg counter: counter-screen for Rev-erb alpha modulators: RORgamma DNA binding. purified RORgamma protein-FITC-DNA binding, fluorescence polarization. AID 1259320. shares compounds with NR1D1 modulator. IC50, µM. actives 8% (n = 910);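 active = Compounds whose fitted half-maximal concentration for disrupting protein-DNA binding is below 10 micromolar; the record names Rev-erb in its text, so the target is in doubt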
The depositor's hits bear a star; i = inactive; x = not tested or not shown. Compounds with a hit are over-represented: about 1.7% of the library has one in this group of screens.

SMILES	HNF4A DNA FP	TPT1 inhibitor	NR1D1 modulator	CSN inh	Rev-erbA confirm	others
Cc1sc2nc(COC(=O)CNC(=O)c3cc(F)ccc3F)[nH]c(=O)c2c1C	x	x	-8	x	x
N#CCSc1ncccc1-c1nc2ccccc2[nH]1	9	-5	2	-3	x
CC(=O)Nc1ccc(O)c(-c2nc3ccccc3s2)c1	1	-1	231*	7	385*	RORg counter=>40
COC(=O)c1ccc(N/C=C\C(=O)c2ccc3c(c2)OCO3)cc1	-4	-5	118*	-6	44*	RORg counter=>40
COC(=O)c1ccc(N/C=C/C(=O)c2ccc(OC)c(OC)c2)cc1	1	-2	23*	1	12
COc1ccc2c(C)cc(SCC(=O)Nc3ncc(Cl)cc3Cl)nc2c1	3	6	119*	-8	56*	RORg counter=>40
C#CCn1c(=NC(=O)c2ccc(Br)s2)sc2cccc(OC)c21	2	4	27*	9	43*	RORg counter=i
COc1ccc(C2Nc3ccc(Br)cc3C(c3ccccc3)N2CC(=O)O)cc1 (centres undefined)	0	-3	18*	-7	11
CCOc1ncccc1C(=O)Nc1cc(S(=O)(=O)N2CCCCC2)ccc1Cl	0	x	23*	0	11*
CCOC(=O)C1=CCN(S(=O)(=O)c2cccc(Cl)c2)C1c1cccc(Cl)c1 (centres undefined)	x	x	-6	x	x
O=C(O)c1cc2c(ccc3ccccc32)oc1=O	5	-4	6	-2	x
O=C(Nc1cccc(-c2nnc(-c3ccccc3)o2)c1)c1ccco1	-1	-3	4	-3	x
O=C(COC(=O)c1c2c(nc3ccccc13)/C(=C/c1ccco1)CC2)NC1CCCC1	-26	x	-36	26	x
C/C(=C/c1oc2ccc(O)cc2c1[N+](=O)[O-])N(C)C	9	1	22*	2	25*
CC(C)Cc1nc2sc3c(SCC(N)=O)ncnc3c2c2c1CCC2	-3	-1	369*	-2	568*	RORg counter=i
CC(=O)NC(Cc1ccc(O)cc1)C(=O)O (centres undefined)	x	x	4	x	x
O=C(O)C1CSCN1 (centres undefined)	x	x	3	x	x
COc1ccc(CCNC(=O)CSc2nc(N)c(C#N)c(-c3cccs3)c2C#N)cc1OC	-2	1	37*	-6	23*
O=C(O)CSc1cc(C(=O)c2cc(F)ccc2O)cn2c(=O)c3c(-c4ccccc4)csc3nc12	13	11	-5	7	x
CCOC(=O)C1=C(Nc2ccc(Br)cc2)CC(C)(O)C(C(=O)OCC)C1c1ccccc1 (centres undefined)	-2	1	28*	2	10
Cc1cc(CN(C)C)c(O)c(C2(C)CCCCC2)c1	1	-7	18	0	x
CC1=C[C@@H]2[C@H]3C(=O)N(Cc4ccccc4)C(=O)[C@H]3[C@@H]1[C@@H]1O[C@@]3(C(=O)N(C)c4ccccc43)C3=C(CCCC3=O)N21	x	x	0	x	x
COc1ccc(C2=NN(C(=O)CSc3nc(=O)n4cc(C)ccc4n3)C(c3ccc(C)cc3)C2)cc1 (centres undefined)	5	0	57*	1	20*
CCN(CC(=O)Nc1ccccc1C(F)(F)F)CC(=O)c1[nH]c(C)c(C(C)=O)c1C	0	x	-3	-12	x
N#CC1=C(SCC(N)=O)NC2=C(C(=O)c3ccccc32)C1c1ccc(Cl)cc1 (centres undefined)	0	2	33*	-2	54*	RORg counter=>40
SMILES	HNF4A DNA FP	TPT1 inhibitor	NR1D1 modulator	CSN inh	Rev-erbA confirm	others
COC(=O)C1=C(C)N(Cc2ccccc2C(F)(F)F)C(=NCc2cccc(C(F)(F)F)c2)NC1c1ccc(F)cc1 (centres undefined)	x	x	-7	x	x
CC(C)(C)NC(=O)c1cc2c(ccc3ccccc32)oc1=O	1	4	37*	-5	25*
C[C@@H]1OC(C2CCCCC2)N(C)[C@H]2C[C@H]3c4cc(-c5ccc6c(c5)OCO6)ccc4CCN3C[C@@H]12 (some centres undefined)	x	x	1	x	x
CC1Cc2ccccc2N1C(=O)CSc1nc2cc3c(cc2cc1C#N)OCO3 (centres undefined)	9	-3	70*	4	32*
C#CCOCCOCCOCCNc1nc(N2CCN(C(=O)CCCCCCCCCCNC(=O)Cn3cc(C[C@@H](C)O)nn3)CC2)nc(N2CCN(C(=O)CCCCCCCCCCNC(=O)Cn3cc(C[C@@H](C)O)nn3)CC2)n1	1	-3	-1	6	x
COc1ccc(C2CC(c3ccc(Cl)cc3Cl)Nc3nc(N)nn32)cc1 (centres undefined)	-3	0	-2	-3	x
CCOC(=O)c1sc(NC(=S)NC(=O)C2CCCC2)cc1C	4	-1	70*	2	40*	RORg counter=>40
COc1ccc(N2CC(C(=O)N(CC(C)C)c3c(N)n(Cc4ccccc4)c(=O)[nH]c3=O)CC2=O)c(OC)c1 (centres undefined)	4	3	4	10	x
O=C(O)c1cccc(N/N=C/c2sc(N3CCOCC3)nc2-c2ccccc2)c1	-1	6	-8	-6	x
